Measurements taken from ChEMBL document CHEMBL1141705, “Optimization of a series of multi-isoform PI3 kinase inhibitors” (Bioorg Med Chem Lett, 2008).

Experiments:
[1] = Distribution coefficient, log D of the compound; assay type: physicochemical; settings: octanol/water
Summary of the method: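 logD was determined experimentally at pH 7.4.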

[2] = Cmax in Han/Wistar rat at 3 mg/kg, po; assay type: ADME, organism-based; design: dose 3 mg/kg, route oral; settings: in vivo
Summary of the method: (§1)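 Han-Wistar rats received a single oral dose of 3 mg/kg. Plasma Cmax is reported in ng/mL and AUC in ng h/mL.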

[3] = AUC in Han/Wistar rat at 3 mg/kg, po; assay type: ADME, organism-based; design: dose 3 mg/kg, route oral; settings: plasma; summary of the method: as §1

SMILES | logD [1] | Cmax [2] | AUC [3]
Cc1ccc(-c2ccc3c(c2)N(c2nc4c(s2)C(=O)NC(C)(C)C4)CCO3)nn1 | 2.32 |  | 
COC[C@H](O)Cn1cc(-c2ccc3c(c2)N(c2nc4c(s2)C(=O)NC(C)(C)C4)CCO3)cn1 |  | 187 ng/mL | 807 ng·h/mL
Cc1ccc(Nc2ccc3c(c2)N(c2nc4c(s2)C(=O)NC(C)(C)C4)CCO3)nn1 | 2.39 | 105 ng/mL | 345 ng·h/mL
CC1(C)Cc2nc(N3CCOc4ccc(Nc5ccc(N6CCNCC6)nn5)cc43)sc2C(=O)N1 | 0.6 |  | 
CN1CCN(c2ccc(Nc3ccc4c(c3)N(c3nc5c(s3)C(=O)NC(C)(C)C5)CCO4)nn2)CC1 | 1.76 |  | 
Cc1cc(C)c(Nc2ccc3c(c2)N(c2nc4c(s2)C(=O)NC(C)(C)C4)CCO3)nn1 | 1.97 |  | 
CCn1nc(C)c(-c2ccc3c(c2)N(c2nc4c(s2)C(=O)NC(C)(C)C4)CCO3)c1C | 3.57 | 139 ng/mL | 591 ng·h/mL
COCC(O)Cn1cc(-c2ccc3c(c2)N(c2nc4c(s2)C(=O)NC(C)(C)C4)CCO3)cn1 (stereo unspecified) | 2.19 | 159 ng/mL | 495 ng·h/mL
CC1(C)Cc2nc(N3CCOc4ccc(-c5cnn(Cc6cccnc6)c5)cc43)sc2C(=O)N1 | 2.94 |  | 
Cc1nn(C)cc1-c1ccc2c(c1)N(c1nc3c(s1)C(=O)NC(C)(C)C3)CCO2 | 3 |  | 
CC1(C)Cc2nc(N3CCOc4ccc(Nc5ccc(-c6ccccc6)nn5)cc43)sc2C(=O)N1 | 3.72 |  | 
CC1(C)Cc2nc(N3CCOc4ccc(-c5ccc(N6CCNCC6)nn5)cc43)sc2C(=O)N1 | 2.45 |  | 
CC1(C)Cc2nc(N3CCOc4ccc(-c5cnn(CCN)c5)cc43)sc2C(=O)N1 | 1.16 |  | 
Cn1ncc(-c2ccc3c(c2)N(c2nc4c(s2)C(=O)NC(C)(C)C4)CCO3)c1N | 1.98 |  | 
Cc1n[nH]c(C)c1-c1ccc2c(c1)N(c1nc3c(s1)C(=O)NC(C)(C)C3)CCO2 | 3.04 |  | 
CC(C)(O)Cn1cc(-c2ccc3c(c2)N(c2nc4c(s2)C(=O)NC(C)(C)C4)CCO3)cn1 | 2.74 | 195 ng/mL | 1000 ng·h/mL
CN1CCN(c2ccc(-c3ccc4c(c3)N(c3nc5c(s3)C(=O)NC(C)(C)C5)CCO4)nn2)CC1 | 1.75 |  | 
Cc1nn(CC(C)(C)O)c(C)c1-c1ccc2c(c1)N(c1nc3c(s1)C(=O)NC(C)(C)C3)CCO2 | 2.3 |  | 
CN(C)c1ccc(-c2ccc3c(c2)N(c2nc4c(s2)C(=O)NC(C)(C)C4)CCO3)nn1 | 2.61 |  | 
COc1ccc(-c2ccc3c(c2)N(c2nc4c(s2)C(=O)NC(C)(C)C4)CCO3)nn1 | 0.22 |  | 
CC1(C)Cc2nc(N3CCOc4ccc(-c5cn[nH]c5)cc43)sc2C(=O)N1 | 2.68 |  | 
Cn1cc(-c2ccc3c(c2)N(c2nc4c(s2)C(=O)NC(C)(C)C4)CCO3)cn1 | 2.63 |  | 
CCn1cc(-c2ccc3c(c2)N(c2nc4c(s2)C(=O)NC(C)(C)C4)CCO3)cn1 | 2.73 |  | 
CC1(C)Cc2nc(N3CCOc4ccc(-c5cnn(Cc6ccccc6)c5)cc43)sc2C(=O)N1 | 3.91 | 103 ng/mL | 455 ng·h/mL
COc1ccc(Nc2ccc3c(c2)N(c2nc4c(s2)C(=O)NC(C)(C)C4)CCO3)nn1 | 2.74 |  | 
CC1(C)Cc2nc(N3CCOc4ccc(-c5ccc(N)nn5)cc43)sc2C(=O)N1 | 1.94 | 14 ng/mL | 78 ng·h/mL
Cc1nn(C)c(C)c1-c1ccc2c(c1)N(c1nc3c(s1)C(=O)NC(C)(C)C3)CCO2 | 3.23 |  | 
Cc1nn(CCCN)cc1-c1ccc2c(c1)N(c1nc3c(s1)C(=O)NC(C)(C)C3)CCO2 | 0.38 |  | 
